High-throughput results deposited in PubChem by The Scripps Research Institute Molecular Screening Center.
CHO parental Ca – counter-screen for OX1R antagonists: effect in parental CHO cells; parental CHO-K1, ATP-induced calcium, Fluo-8 fluorescence; inhibition, % at 5.6 µM; 0.63% of 330,000 active; AID 463079;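 active = inhibition above that plate's mean sample inhibition plus 3 SD, cut at about 26% in these data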
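Test system: untransfected parental CHO cell line. Compound: one dose, 5.6 µM nominal. Detection: intracellular calcium via Fluo-8 no-wash fluorescent dye. Measure: % inhibition. Benchmarks: ATP-challenged DMSO wells low, unchallenged DMSO wells high.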
TAAR1 antag – human TAAR1 antagonism; CHO RD-HGA16 TAAR1, Fluo-8 calcium fluorescence, antagonist; inhibition, % at 3 µM; 1.5% of 360,000 active; AID 624466;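 active = inhibition above a per-plate cutoff, the mean inhibition of test compounds on that plate plus 3 SD, cut at about 49% in these data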
Target sequence (Q96RJ0 whole entry, looked up): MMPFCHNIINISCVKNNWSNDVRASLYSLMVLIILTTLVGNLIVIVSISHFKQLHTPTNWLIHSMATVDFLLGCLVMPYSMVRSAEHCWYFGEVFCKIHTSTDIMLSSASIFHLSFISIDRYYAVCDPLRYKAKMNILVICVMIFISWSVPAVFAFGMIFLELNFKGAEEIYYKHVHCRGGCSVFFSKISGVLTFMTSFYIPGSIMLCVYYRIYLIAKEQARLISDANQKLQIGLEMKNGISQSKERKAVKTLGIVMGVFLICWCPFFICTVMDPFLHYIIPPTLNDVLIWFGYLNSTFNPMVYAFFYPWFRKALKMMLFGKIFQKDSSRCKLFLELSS
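Test system: RD-HGA16 CHO cells with stable hTAAR1 and Gα16 / Probe or stimulus: EC80 β-phenethylamine stimulus / Times: seeding 17-24 h prior, 75-min 37 °C, 30-min RT dye loading / Detection: Fluo-8 calcium-sensitive fluorescence / Read-out basis: % inhibition scaled between DMSO and EC80 PEA controls / Repeats: singlicate, one well per test compound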
OX1R antag-1 – human HCRTR1 antagonism; O43613; CHO/OX1R cells, Fluo-8 calcium fluorescence, orexin A; inhibition, % at 5 µM; 0.43% of 330,000 active; AID 434989;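 active = inhibition above its plate's threshold, mean inhibition of all tested compounds on the plate plus 3 SD, cut at about 37% in these data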
Target sequence (O43613 whole entry, looked up): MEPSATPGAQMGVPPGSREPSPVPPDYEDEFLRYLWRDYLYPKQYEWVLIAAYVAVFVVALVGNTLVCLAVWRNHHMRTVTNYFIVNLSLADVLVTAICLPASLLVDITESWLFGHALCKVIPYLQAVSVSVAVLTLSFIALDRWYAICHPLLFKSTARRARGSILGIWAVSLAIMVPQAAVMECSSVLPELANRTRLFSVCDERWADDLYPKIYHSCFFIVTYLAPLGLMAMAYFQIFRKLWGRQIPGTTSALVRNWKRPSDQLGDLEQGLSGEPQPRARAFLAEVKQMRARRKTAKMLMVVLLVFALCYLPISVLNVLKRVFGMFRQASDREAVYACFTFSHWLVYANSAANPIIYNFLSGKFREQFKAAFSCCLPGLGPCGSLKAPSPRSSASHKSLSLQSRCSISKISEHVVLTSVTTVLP
OX1R antag-2 – antagonists of human orexin 1 receptor (OX1R). 1.8% of 330,000 active. O43613. OX1R-expressing cells, FRET antagonist read-out. inhibition, % at 6.6 µM. AID 485270; in the data active = inhibition mostly above about 38%, no sharp cut-off; inactive = mostly below about 40%
TAAR1 ag – agonists of human TAAR1 | 0.99% of 360,000 active | activation, % at 3 µM | Q96RJ0 | CHO RD-HGA16 TAAR1, Fluo-8 calcium fluorescence; vehicle wells 0%, saturating PEA agonist 100%;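 active = activation above the mean activation of all test compounds in the run plus 3 SD, cut at about 38% in these data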
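System: CHO-derived RD-HGA16 cells with stable Gα16 and human TAAR1 / Times: 17-24 h plating, Fluo-8 75 min 37 °C, 30 min RT / Technique: calcium-sensitive Fluo-8 signal, excitation 470-495, emission 515-575 nm / Measure: % activation relative to PEA EC100 response / Benchmarks: DMSO and PEA EC100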
Each line names hits and unclear results; the compound was inactive in the other large screens. A selection: hits, their analogues and other compounds. The true share with any hit is near 3.9%.

Nc1ccn([C@@H]2O[C@H](C(=O)N[C@H](Cc3ccccc3)C(=O)NCC(F)(F)F)[C@@H](O)[C@H]2O)c(=O)n1	none (no result: CHO parental Ca, OX1R antag-1, OX1R antag-2)
CCOC(=O)Cc1csc(-n2sc3ccccc3c2=O)n1	CHO parental Ca 32
CC(OC(=O)c1cc[n+]([O-])cc1)C(=O)Nc1ccc(C(N)=O)cc1 (stereo not given)	none
COc1ccc(CCN=c2c([N+](=O)[O-])nn(-c3cccc(C)c3)n2O)cc1OC	OX1R antag-2 75
N=c1c(C(=O)NCc2ccc(F)cc2)cc2c(=O)n3ccccc3nc2n1CC1CCCO1 (stereo not given)	OX1R antag-2 72
O=C(Nc1ccc(Cl)c(Cl)c1)c1ccc(Cl)c(Cl)c1	CHO parental Ca 59, OX1R antag-1 40, OX1R antag-2 92
O=C(NC(CC1=CCCCC1)c1ccc2ccccc2c1)C(F)(F)F (stereo not given)	none (no result: CHO parental Ca, OX1R antag-1, OX1R antag-2)
CCN1C(=O)[C@H]2[C@@H](c3ccc(C)cc3)N3C(=O)N(c4ccccc4)C(=O)[C@@]3(Cc3ccc(Cl)cc3)[C@H]2C1=O	OX1R antag-2 63 (no result: TAAR1 antag, TAAR1 ag)
CCc1nc2ccc(C(=O)Nc3cccc(OCC(=O)N(C)C)c3)cn2c1N(C)Cc1cc2ccccc2s1	TAAR1 antag 71.2 (no result: CHO parental Ca, OX1R antag-1, OX1R antag-2)
COc1ccc(CC(=O)Nc2nc(-c3ccc(F)c(F)c3)cs2)cc1	none
CCOC(=O)N1CCN(S(=O)(=O)N2CCCC(C(=O)NCc3ccccc3OCC)C2)CC1 (stereo not given)	none (no result: CHO parental Ca, OX1R antag-1, OX1R antag-2)
COc1ccc(NC(=O)CN(C)C(=O)CN2C(=O)c3ccc([N+](=O)[O-])cc3C2=O)cc1	OX1R antag-2 60.6
CCc1cc2c(nc1CC)CCCN2Cc1ccccc1C(F)(F)F	none (no result: CHO parental Ca, OX1R antag-1, OX1R antag-2)
CCc1nc2ccc(C(=O)NC3CCN(Cc4ccccc4)CC3)cn2c1N(C)Cc1cc2ccccc2s1	none (no result: CHO parental Ca, OX1R antag-1, OX1R antag-2)
COc1cc(/C=C2\SC(=Nc3ccccc3)NC2=O)cc(Cl)c1O	CHO parental Ca 39, TAAR1 antag 62, OX1R antag-1 61, OX1R antag-2 49, TAAR1 ag 75
CC(=O)NNC(=S)NC(=O)c1ccc(C)cc1	none
COc1ccc2nc3cccc(OC)c3nc2c1	OX1R antag-2 42
CC(=O)c1c(C)[nH]c(C(=O)COC(=O)c2cc(S(=O)(=O)N(C)c3ccccc3)ccc2Cl)c1C	none
CCCCCCC1CC(=CN(C)C)C(=O)O1 (stereo not given)	none (no result: CHO parental Ca, OX1R antag-1, OX1R antag-2)
CC(C)c1ccc(CC(=O)N2CCC2(C)C(=O)NS(=O)(=O)c2cccc(C#N)c2)cc1 (stereo not given)	none (no result: CHO parental Ca, OX1R antag-1, OX1R antag-2)
C=CCn1c(SCCC)nc(O)cc1=O	TAAR1 ag 61
O=c1oc2ccccc2cc1-c1nc(-c2cccs2)cs1	OX1R antag-2 51
CCCCNC(=O)c1cc2c(=O)n3cccc(C)c3nc2n(Cc2ccccc2)c1=N	none
CC(C)COc1ccc(-c2nn(-c3ccccc3)cc2C(=O)Nc2nccs2)cc1	CHO parental Ca 39, TAAR1 antag 73
O=C(OC1CC2CC1[C@H]1CCCCN1C2=O)N1CCN(S(=O)(=O)c2ccccc2)CC1 (stereo not given in full)	none (no result: CHO parental Ca, OX1R antag-1, OX1R antag-2)
CCCCOCCCNC(=O)C[C@@H]1C[C@@]2(C(=O)OC)CC(C)(C)CC=C2N(Cc2ccccc2)C1=O	none (no result: CHO parental Ca, OX1R antag-1, OX1R antag-2)
C=CCCN([C@H](CO)Cc1ccccc1)S(=O)(=O)c1ccccc1Br	OX1R antag-2 46
COc1ccc(NS(=O)(=O)c2ccc(Cl)c(NC(=O)c3ccccc3F)c2)cc1	OX1R antag-2 48.8
Cc1nc2cc(NC(=O)c3ccc(S(=O)(=O)N(C)c4ccccc4)cc3)ccc2o1	TAAR1 antag 51.1
COc1ccc2cc3cc(C(=O)NCCCN4CCC(C)CC4)oc3nc2c1	OX1R antag-2 46 (no result: TAAR1 antag, TAAR1 ag)
O=C(N/N=C/c1cccc(O)c1)c1cc(-c2ccccc2)nc2ccccc12	none
C[C@H](CO)N1C[C@H](C)[C@@H](CN(C)C(=O)Nc2ccc(C(F)(F)F)cc2)Oc2c(NC(=O)Nc3ccc4c(c3)OCO4)cccc2C1=O	none
COc1ccccc1CNC(=O)COC(=O)c1c[nH]c2ccccc12	none (no result: CHO parental Ca, OX1R antag-1, OX1R antag-2)
O=c1c2ccccc2nc2n1-c1ccccc1CCC2	none
Cc1ccc(OCCOC(=O)C2CCN(S(=O)(=O)c3ccc(C)c(C)c3)CC2)cc1	CHO parental Ca 29.1
COc1ccc(CCNC(=O)c2cc3c(=O)n4ccccc4nc3n(CCCN3CCOCC3)c2=N)cc1OC	OX1R antag-2 74
COc1ccc(NC(=O)CN(C)C(=O)C2(c3ccccc3)CCCC2)cc1	none
COc1ccc(CC(=O)Nc2oc(-c3ccccc3)c(-c3ccccc3)c2C#N)cc1OC	none
Nc1c(C(=O)NCc2ccc3c(c2)OCO3)c2nc3ccccc3nc2n1CCCN1CCOCC1	CHO parental Ca 33.5
CCC(=O)N1CCCC1(C)C(=O)Nc1ccc2nc(C)ccc2c1 (stereo not given)	none (no result: CHO parental Ca, OX1R antag-1, OX1R antag-2)
COCCNC(=O)c1ccc2c3n(nc2c1)-c1ccc(C)cc1CO3	OX1R antag-2 64.3
COc1ccccc1OCCSc1nc2ccccc2n1CCC(=O)O	OX1R antag-2 67
CCC1CN(C(=O)N2CCC(C(=O)NCc3ccccc3C)CC2)c2ccccc2O1 (stereo not given)	none
Cc1nn(C)c(C)c1CN(C)S(=O)(=O)c1ccc2ccccc2c1	CHO parental Ca 38.2, OX1R antag-2 52.6
O=C(NCc1cc(C(F)(F)F)cc(C(F)(F)F)c1)c1cc(-c2cc(F)ccc2OCC2CCCO2)n[nH]1 (stereo not given)	none (no result: CHO parental Ca, OX1R antag-1, OX1R antag-2)
O=C(Nc1ccc(-c2ccccc2)cc1)c1ccccc1	none
O=C(O)c1ccc([N+](=O)[O-])cc1	none (no result: CHO parental Ca, OX1R antag-1, OX1R antag-2)
CN(C)c1c2ccccc2nc2c(F)c(F)c(F)c(F)c12	none (no result: TAAR1 antag, TAAR1 ag)
COC(=O)c1cc(C(=O)Nc2ccc(C)cn2)cc([N+](=O)[O-])c1	OX1R antag-2 50
COc1ccc(OC)c(NC(=O)c2nc(S(=O)(=O)Cc3ccccc3)ncc2Cl)c1	TAAR1 antag 52
C[C@H]1CN([C@@H](C)CO)C(=O)CCCn2cc(nn2)CO[C@@H]1CN(C)C(=O)Nc1ccc(N2CCN(C)CC2)cc1	none (no result: CHO parental Ca, OX1R antag-1, OX1R antag-2)
C[C@@H]1CN([C@H](C)CO)C(=O)c2cc(NS(=O)(=O)c3ccccc3)ccc2O[C@@H](C)CCCCO[C@@H]1CN(C)Cc1ccc(Cl)c(Cl)c1	none (no result: CHO parental Ca, OX1R antag-1, OX1R antag-2)
O=C(c1cc(-c2ccccc2)nc2ccccc12)N1CCN(c2ccccc2O)CC1	TAAR1 antag 55.3
CCn1c(SCC(=O)c2cc(C)n(CC3CCCO3)c2C)nc2ccccc21 (stereo not given)	OX1R antag-2 76.7
COc1ccccc1OCC(=O)Nc1ccc(-c2nnc(-c3ccco3)o2)cc1	OX1R antag-2 64
N#CCC(=O)N/N=C/c1cc(-c2ccccc2)n(-c2ccc(Cl)cc2)c1-c1ccccc1	OX1R antag-2 104
N#C/C(=C(/O)c1ccccc1F)c1nc2cc(C(F)(F)F)ccc2s1	none
CCOC(=O)c1c(C#N)cnn1-c1ccc(C)cc1	none
